Activity, Kd and IC50 data for four compounds are collected here from ChEMBL document CHEMBL1150247, “Structural determinants for affinity enhancement of a dual antagonist peptide entry inhibitor of human immunodeficiency virus type-1” (J Med Chem, 2008).

The source made the active and inactive calls. No cut-off for these calls is given here.

Data set [1] relates to Human immunodeficiency virus 1. The data set can be described thus: Binding affinity to immobilized HIV1 YU2 gp120 upto 1 mM by surface plasmon resonance method. In a few lines:
(§1)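 YU2 gp120 (Drosophila S2-expressed, F105-affinity purified) amine-coupled to CM5 chip (~4000 RU); peptides in PBS injected at 15 μL/min, 5 min association, 5 min dissociation. Buffer and anti-IL5Rα 2B6R control-surface responses subtracted; kinetic constants fitted in BIAevaluation.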

Data set [2] in a line: Binding affinity to HIV1 YU2 gp120 by isothermal titration calorimetric method. The arrangement: species or system Human immunodeficiency virus 1.
Data set [3] can be described thus: Cytotoxicity against CCR5 expressing human P4 cells after 2 hrs by MTT assay. The note with it: p4, 2 h. Format: cell-based. The essentials:
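P4-CCR5 cells seeded 4×10^4/well ~18 h ahead, exposed 2 h to varying peptide concentrations, washed, then viability by MTT; triplicate in two independent assays.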

Data set [4] can be described thus: Inhibition of HIV1 YU2 gp120 binding to immobilized CD4 binding site specific F105 monoclonal antibody by surface plasmon resonance method. The arrangement: species or system Human immunodeficiency virus 1.
Data set [5] is described as follows: Inhibition of HIV1 YU2 gp120 binding to immobilized CD4 binding site specific b6 monoclonal antibody by surface plasmon resonance method. Set-up: species or system Human immunodeficiency virus 1.
Data set [6] can be described thus: Inhibition of HIV1 YU2 gp120 binding to immobilized CD4 by surface plasmon resonance method. Set-up: species or system Human immunodeficiency virus 1.
The nature of data set [7]: Inhibition of HIV1 YU2 gp120 binding to immobilized CD4 binding site specific immunoglobulin G b12 monoclonal antibody by surface plasmon resonance method. The arrangement: species or system Human immunodeficiency virus 1.
Data set [8] concerns Human immunodeficiency virus 1. The data set can be described thus: Antiviral activity against HIV1 BaL in CCR5 expressing P4 cells after 2 hrs. Format: functional, organism-based. The note with it: Human immunodeficiency virus 1, BaL, P4, 2 h. In a few lines: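 P4-CCR5 cells (DMEM, 10% FBS, puromycin) seeded 1.2×10^4/well ~18 h ahead; exposed 2 h to HIV-1 BaL plus peptide, washed, cultured 46 more h; infection read by β-galactosidase reporter assay. Infectivity relative to mock-treated infected cells; IC50 from sigmoidal dose-response fit; two independent experiments combined.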

Data set [9] is described as follows: Inhibition of HIV1 YU2 gp120 binding to immobilized CD4 induced 17b monoclonal antibody by surface plasmon resonance method. The arrangement: species or system Human immunodeficiency virus 1.
Data set [10] can be described thus: Binding affinity to immobilized HIV1 YU2 gp120 by surface plasmon resonance method. The arrangement: species or system Human immunodeficiency virus 1. The essentials:
as §1

Turning to `CC[C@H](C)[C@H](NC(=O)[C@@H](N)CCCNC(=N)N)C(=O)N[C@@H](CC(N)=O)C(=O)N[C@@H](CC(N)=O)C(=O)N[C@H](C(=O)N1C[C@@H](n2cc(C3(N)CCCCC3)nn2)C[C@H]1C(=O)N[C@@H](Cc1c[nH]c2ccccc12)C(=O)N[C@@H](CO)C(=O)N[C@@H](CCC(=O)O)C(=O)N[C@@H](C)C(=O)N[C@@H](CCSC)C(=O)N[C@@H](CCSC)C(=O)O)[C@@H](C)CC`, the outcome in [1] was inactive.

As to `CC[C@H](C)[C@H](NC(=O)[C@@H](N)CCCNC(=N)N)C(=O)N[C@@H](CC(N)=O)C(=O)N[C@@H](CC(N)=O)C(=O)N[C@H](C(=O)N1CCC[C@H]1C(=O)N[C@@H](Cc1c[nH]c2ccccc12)C(=O)N[C@@H](CO)C(=O)N[C@@H](CCC(=O)O)C(=O)N[C@@H](C)C(=O)N[C@@H](CCSC)C(=O)N[C@@H](CCSC)C(=O)O)[C@@H](C)CC` [RINNIPWSEAMM], the values for the equilibrium dissociation constant (Kd) in [2] and in [10] were 2.6 µM and 5 µM, respectively. Also, the Activity entry in data set [3] is on record as “Non-toxic”. Also, the half-inhibitory concentration (IC50) was 6.4 µM in data set [4]; 10 µM in data set [5]; 5.4 µM in [6]; 8.8 µM in data set [7]; 48 µM in data set [8]; 7.2 µM in data set [9].

Take `CC[C@H](C)[C@H](NC(=O)[C@@H](N)CCCNC(=N)N)C(=O)N[C@@H](CC(N)=O)C(=O)N[C@@H](CC(N)=O)C(=O)N[C@H](C(=O)N1C[C@@H](n2cc(-c3ccc(C)cc3)nn2)C[C@H]1C(=O)N[C@@H](Cc1c[nH]c2ccccc12)C(=O)N[C@@H](CO)C(=O)N[C@@H](CCC(=O)O)C(=O)N[C@@H](C)C(=O)N[C@@H](CCSC)C(=O)N[C@@H](CCSC)C(=O)O)[C@@H](C)CC`: the Activity entry in [3] is “Non-toxic”. Further, the IC50 in data set [4] worked out at 0.076 µM; in [5], 0.136 µM; in data set [6], 0.067 µM; in [7], 0.117 µM; in data set [8], 0.156 µM; in data set [9] it was 0.094 µM. In [10], this compound showed a Kd of 0.012 µM.

As to `CC[C@H](C)[C@H](NC(=O)[C@@H](N)CCCNC(=N)N)C(=O)N[C@@H](CC(N)=O)C(=O)N[C@@H](CC(N)=O)C(=O)N[C@H](C(=O)N1C[C@@H](n2cc(-c3ccccc3)nn2)C[C@H]1C(=O)N[C@@H](Cc1c[nH]c2ccccc12)C(=O)N[C@@H](CO)C(=O)N[C@@H](CCC(=O)O)C(=O)N[C@@H](C)C(=O)N[C@@H](CCSC)C(=O)N[C@@H](CCSC)C(=O)O)[C@@H](C)CC`, the Kd in data set [2] was 0.033 µM; in [10] it was 0.023 µM. The Activity result in data set [3] is on record as “Non-toxic”. In addition, the IC50 in data set [4] stood at 0.109 µM; in data set [5] it was 0.106 µM; in [6], 0.154 µM; in [7], 0.162 µM; in data set [8], 1.4 µM; in [9] it was 0.172 µM.
